Assay results from publication PMC9463588 (The Journal of Biological Chemistry, 2022).
Substitutions are numbered along the chain they refer to. Names may count otherwise. “Also recorded” adds a separate entry of the source. Like-named read-outs stand apart in the source and are kept apart here. Values belong to the molecule of their own block, whether it stands above or below them.

How the values were obtained:
human CYP8B1 [1] = target: T1, human CYP8B1 (Homo sapiens, UniProt Q9UNU6); test: Ligand-binding assay by shift of the heme Soret peak, wild type CYP8B1; settings: for Shift in Soret peak: spectral binding type, wild type CYP8B1; for Kd / KD: azoles, single site binding fit, interval in parentheses
T1 sequence (Q9UNU6 26-501 limits assumed): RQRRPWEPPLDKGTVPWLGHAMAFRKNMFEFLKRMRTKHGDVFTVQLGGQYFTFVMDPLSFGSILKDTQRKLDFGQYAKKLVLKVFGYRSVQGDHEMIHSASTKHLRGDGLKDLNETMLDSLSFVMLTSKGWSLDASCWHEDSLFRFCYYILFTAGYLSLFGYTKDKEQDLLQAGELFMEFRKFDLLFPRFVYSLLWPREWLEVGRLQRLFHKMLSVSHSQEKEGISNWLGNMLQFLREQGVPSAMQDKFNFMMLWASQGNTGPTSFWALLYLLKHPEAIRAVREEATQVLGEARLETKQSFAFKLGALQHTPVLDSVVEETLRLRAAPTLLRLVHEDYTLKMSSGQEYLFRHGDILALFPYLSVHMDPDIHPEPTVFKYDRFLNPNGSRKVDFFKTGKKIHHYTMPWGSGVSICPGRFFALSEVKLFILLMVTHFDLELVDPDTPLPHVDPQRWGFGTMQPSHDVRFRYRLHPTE
Procedure, shortened: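 Recombinant human CYP8B1 was expressed in E. coli with groES-groEL co-expression and purified by Ni-NTA and cation-exchange chromatography. Ligand was titrated into 1 μM enzyme in 50 mM potassium phosphate with 20% glycerol, in a 1 cm cuvette; azoles were dissolved in DMSO. The Soret shift (local absorbance maximum minus minimum) was plotted against concentration and fitted to a single-site specific binding equation, in triplicate.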

CYP8B1 W281F = target: T2, CYP8B1 W281F (Homo sapiens, UniProt Q9UNU6, W281F); test: Ligand-binding assay by shift of the heme Soret peak, CYP8B1 W281F mutant
T2 sequence (Q9UNU6 26-501 W281F limits assumed): T1 sequence (Q9UNU6 26-501 limits assumed) with W256F

[2] = cited from earlier work
human CYP8B1 [3] = target: T1, human CYP8B1; test: CYP8B1 inhibition assays; assay type: biochemical; settings: activity remaining vs control without inhibitor, 80 μM inhibitor
Procedure, shortened: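 Test compound at 80 μM was added to the kinetic assay: 0.01 μM CYP8B1 and 0.06 μM human P450 reductase in 50 mM potassium phosphate pH 7.4 with 20% glycerol, preincubated 10 min at room temperature. Substrate 7α-hydroxycholest-4-en-3-one was added, 200 μM NADPH started the reaction at 37 °C, and chloroform stopped it. The 12α-hydroxy product was measured by HPLC-UV at 240 nm. Activity is % of an inhibitor-free control; duplicate or triplicate.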

[4] = substrate: CC(C)CCC[C@@H](C)[C@H]1CC[C@H]2[C@@H]3[C@H](O)CC4=CC(=O)CC[C@]4(C)[C@H]3CC[C@]12C; assay type: biochemical, human; settings: other: W281F mutant, 95% CI; pH 7.4
[5] = substrate: CC(C)CCC[C@@H](C)[C@H]1CC[C@H]2[C@@H]3[C@H](O)CC4=CC(=O)CC[C@]4(C)[C@H]3CC[C@]12C; assay type: biochemical, human; settings: other: wild type CYP8B1, 95% CI; pH 7.4

Molecule: CC(C)CCC[C@@H](C)[C@H]1CC[C@H]2[C@@H]3[C@H](O)CC4=CC(=O)CC[C@]4(C)[C@H]3CC[C@]12C [7α-hydroxycholest-4-en-3-one]
Shift in Soret peak (human CYP8B1 [1]): type I
Kd (CYP8B1 W281F): 0.0343 µM

Molecule: C[C@H](CCC(=O)O)[C@H]1CC[C@H]2[C@@H]3[C@H](O)C[C@@H]4C[C@H](O)CC[C@]4(C)[C@H]3C[C@H](O)[C@]12C [Cholic acid]
critical micellar concentration [2]: ~50 µM

Molecule: Clc1ccccc1C(c1ccccc1)(c1ccccc1)n1ccnc1 [Clotrimazole]
Kd (human CYP8B1 [1]): 1.6 µM
Shift in Soret peak (human CYP8B1 [1]): Type II
Turnover at 80 μM (%) (human CYP8B1 [3]): 6.8%

Molecule: OC(Cn1cncn1)(Cn1cncn1)c1ccc(F)cc1F [Fluconazole]
Shift in Soret peak (human CYP8B1 [1]): None
Shift in Soret peak (human CYP8B1 [1]; listed as fluconazole): did not induce a shift; also recorded: no binding
Turnover at 80 μM (%) (human CYP8B1 [3]): 95%

B1: CYP8B1 W281F (Homo sapiens; W281F) (protein)
chain: T1 sequence (Q9UNU6 26-501 limits assumed) with W256F
Km [4]: 0.54 µM
kcat [4]: 0.02 s⁻¹
kcat/Km [4]: 2.2 μM^−^1min^−1

B2: human CYP8B1 (Homo sapiens) (protein)
chain: T1 sequence (Q9UNU6 26-501 limits assumed)
Km [5]: 0.5 µM
kcat [5]: 0.123 s⁻¹
kcat/Km [5]: 14.7 μM^−^1min^−1

Further lines, results first:

Kd (human CYP8B1 [1]): 0.057 µM
KD (human CYP8B1 [1]): submicromolar
Shift in Soret peak (human CYP8B1 [1]): Type II
Turnover at 80 μM (%) (human CYP8B1 [3]): 1.7%
Molecule: Clc1ccc(COC(Cn2ccnc2)c2ccc(Cl)cc2Cl)cc1 (centres unmarked) [Econazole]

Kd (human CYP8B1 [1]): 1.3 µM
KD (human CYP8B1 [1]): micromolar
Shift in Soret peak (human CYP8B1 [1]): Type II
Turnover at 80 μM (%) (human CYP8B1 [3]): 16%
Molecule: CC(=O)N1CCN(c2ccc(OCC3COC(Cn4ccnc4)(c4ccc(Cl)cc4Cl)O3)cc2)CC1 (centres unmarked) [Ketoconazole]

Kd (human CYP8B1 [1]): 1.3 µM
Shift in Soret peak (human CYP8B1 [1]): Type II
Turnover at 80 μM (%) (human CYP8B1 [3]): 30%
Molecule: Clc1cccc(C(c2ccc3[nH]cnc3c2)n2ccnc2)c1 (centres unmarked) [Liarozole]

Kd (human CYP8B1 [1]): 0.098 µM
KD (human CYP8B1 [1]): submicromolar
Shift in Soret peak (human CYP8B1 [1]): Type II
Turnover at 80 μM (%) (human CYP8B1 [3]): 0.75%
Turnover at 80 μM (%) (human CYP8B1 [3]; listed as miconazole): less than 1%
Molecule: Clc1ccc(COC(Cn2ccnc2)c2ccc(Cl)cc2Cl)c(Cl)c1 (centres unmarked) [Miconazole]

Kd (human CYP8B1 [1]): 0.21 µM
KD (human CYP8B1 [1]): submicromolar
Shift in Soret peak (human CYP8B1 [1]): Type II
Turnover at 80 μM (%) (human CYP8B1 [3]): 1.4%
Molecule: Clc1ccc(C(Cn2ccnc2)OCc2ccsc2Cl)c(Cl)c1 (centres unmarked) [Tioconazole]
